ChEMBL document CHEMBL3046679, “Design, synthesis, and biological activities of arylmethylamine substituted chlorotriazine and methylthiotriazine compounds” (J Agric Food Chem, 2011)
The source made the active and inactive calls. No cut-off for these calls is given here.

What was measured:
Heliothis virescens = assay: Insecticidal activity against Lepidoptera Heliothis virescens (tobacco budworm) assessed as mortality at 1000 ppm by leaf-disk assay; format: functional, organism-based
Procedure, shortened: (§1)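 Leaf-disk assay at 1000 ppm, three replicates. Plates kept 5–9 days in controlled-environment cabinets. Mortality judged against untreated wells: 99 for significant mortality, 0 otherwise. Values are the mean of three; thiamethoxam and indoxacarb used as positive controls.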

Echinochloa crus-galli [1] = assay: Herbicidal activity against Echinochloa crus-galli (barnyard grass) at 1.5 kg/ha preemergence treatment measured after 10 days by glasshouse test; format: functional; conditions: pre-emergence, 240 h
Procedure, shortened: (§2)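 Glasshouse pre/postemergence test, each treatment in triplicate. Above-ground fresh weight measured 10 days after treatment. Result expressed as percent inhibition versus control, from 0 (no control) to 100 (complete control); glyphosate used as positive control.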

Pythium dissimile = assay: Fungicidal activity against Pythium dissimile assessed as inhibition of mycelia growth at 2 ppm; format: functional, organism-based
Procedure, shortened: (§3)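 Mycelial growth test in 96-well plates: compound incorporated into artificial growth medium at 2 ppm, two replicates per rate. Each well scored 99 for complete, 55 for partial or 0 for no inhibition. Values are the mean across replicates; azoxystrobin and prochloraz used as positive controls.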

Aphididae = assay: Insecticidal activity against Aphididae (aphids) assessed as mortality at 1000 ppm by leaf-disk assay; format: functional, organism-based; procedure, shortened: as §1
Phytophthora infestans [2] = assay: Fungicidal activity against Phytophthora infestans assessed as inhibition of mycelia growth at 200 ppm; format: functional, organism-based
Echinochloa crus-galli [3] = assay: Herbicidal activity against Echinochloa crus-galli (barnyard grass) at 1.5 kg/ha postemergence treatment measured after 10 days by glasshouse test; format: functional; conditions: post-emergence, 240 h; procedure, shortened: as §2
Fusarium graminearum = assay: Fungicidal activity against Fusarium graminearum assessed as inhibition of mycelia growth at 2 ppm; format: functional, organism-based; procedure, shortened: as §3
Botrytis cinerea = assay: Fungicidal activity against Botryotinia fuckeliana assessed as inhibition of mycelia growth at 2 ppm; format: functional, organism-based; procedure, shortened: as §3
Brassica napus [4] = assay: Herbicidal activity against Brassica napus (oilseed rape) at 1.5 kg/ha postemergence treatment measured after 10 days by glasshouse test; format: functional; conditions: post-emergence, 240 h; procedure, shortened: as §2
Brassica napus [5] = assay: Herbicidal activity against Brassica napus (oilseed rape) at 1.5 kg/ha preemergence treatment measured after 10 days by glasshouse test; format: functional; conditions: pre-emergence, 240 h; procedure, shortened: as §2
Alternaria solani [6] = assay: Fungicidal activity against Alternaria solani assessed as inhibition of mycelia growth at 2 ppm; format: functional, organism-based; procedure, shortened: as §3
Zymoseptoria tritici = assay: Fungicidal activity against Zymoseptoria tritici assessed as inhibition of mycelia growth at 100 ppm; format: functional, organism-based
Uromyces viciae-fabae = assay: Fungicidal activity against Uromyces viciae-fabae assessed as inhibition of mycelia growth at 100 ppm; format: functional, organism-based
Procedure, shortened: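 Leaf-piece assay on bean at 100 ppm, with compound applied before spore inoculation and two replicates. Each well scored 99 for complete inhibition, 55 for partial and 0 for none; value is the mean score across replicates.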

Pyrenophora teres [7] = assay: Fungicidal activity against Pyrenophora teres assessed as inhibition of disease development in compound treated leaf pieces at 200 ppm relative to untreated control (barley-preventative); format: functional
Procedure, shortened: (§4)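 Preventative leaf-piece test on host tissue (tomato, vine, wheat or barley). Formulated compound applied at 200, 60 and 20 ppm before spore inoculation. Disease scored 3–9 days after inoculation, depending on the pathogen, as percent inhibition of disease development versus untreated controls. Values are the mean across replicates.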

Triticum aestivum = assay: Phytotoxicity against Triticum aestivum (wheat) plant at 200 ppm; format: organism-based; conditions: in vivo
Puccinia triticina [8] = assay: Fungicidal activity against Puccinia triticina assessed as inhibition of disease development in compound treated leaf pieces at 20 ppm relative to untreated control (wheat-curative); format: functional
Procedure, shortened: (§5)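 Curative wheat leaf-piece test against Puccinia triticina. Leaf pieces inoculated with spores first, then treated with formulated compound at 200, 60 or 20 ppm. Disease scored 3–9 days after inoculation as percent inhibition versus untreated controls. Values are the mean across replicates.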

Plasmopara viticola [9] = assay: Fungicidal activity against Plasmopara viticola assessed as inhibition of disease development in compound treated leaf pieces at 200 ppm relative to untreated control (grapevine-preventative); format: functional; procedure, shortened: as §4
Parastagonospora nodorum [10] = assay: Fungicidal activity against Phaeosphaeria nodorum assessed as inhibition of disease development in compound treated leaf pieces at 20 ppm relative to untreated control (wheat preventative); format: functional; procedure, shortened: as §4
Parastagonospora nodorum [11] = assay: Fungicidal activity against Phaeosphaeria nodorum assessed as inhibition of disease development in compound treated leaf pieces at 60 ppm relative to untreated control (wheat preventative); format: functional; procedure, shortened: as §4
[12] = test system: Blumeria graminis f. sp. tritici; assay: Fungicidal activity against Blumeria graminis f. sp. tritici assessed as inhibition of disease development in compound treated leaf pieces at 20 ppm relative to untreated control (wheat-preventative); format: functional
[13] = test system: Blumeria graminis f. sp. tritici; assay: Fungicidal activity against Blumeria graminis f. sp. tritici assessed as inhibition of disease development in compound treated leaf pieces at 200 ppm relative to untreated control (wheat-preventative); format: functional
Puccinia triticina [14] = assay: Fungicidal activity against Puccinia triticina assessed as inhibition of disease development in compound treated leaf pieces at 60 ppm relative to untreated control (wheat-preventative); format: functional; procedure, shortened: as §4
Alternaria solani [15] = assay: Fungicidal activity against Alternaria solani assessed as inhibition of disease development in compound treated leaf pieces at 20 ppm relative to untreated control (tomato-preventative); format: functional; procedure, shortened: as §4
Alternaria solani [16] = assay: Fungicidal activity against Alternaria solani assessed as inhibition of disease development in compound treated leaf pieces at 60 ppm relative to untreated control (tomato-preventative); format: functional; procedure, shortened: as §4
Plasmopara viticola [17] = assay: Fungicidal activity against Plasmopara viticola assessed as inhibition of disease development in compound treated leaf pieces at 60 ppm relative to untreated control (grapevine-preventative); format: functional; procedure, shortened: as §4
Puccinia triticina [18] = assay: Fungicidal activity against Puccinia triticina assessed as inhibition of disease development in compound treated leaf pieces at 20 ppm relative to untreated control (wheat-preventative); format: functional; procedure, shortened: as §4
[19] = test system: Blumeria graminis f. sp. tritici; assay: Fungicidal activity against Blumeria graminis f. sp. tritici assessed as inhibition of disease development in compound treated leaf pieces at 60 ppm relative to untreated control (wheat-preventative); format: functional
Alternaria solani [20] = assay: Fungicidal activity against Alternaria solani assessed as inhibition of disease development in compound treated leaf pieces at 200 ppm relative to untreated control (tomato-preventative); format: functional; procedure, shortened: as §4
Pyrenophora teres [21] = assay: Fungicidal activity against Pyrenophora teres assessed as inhibition of disease development in compound treated leaf pieces at 60 ppm relative to untreated control (barley-preventative); format: functional; procedure, shortened: as §4
Puccinia triticina [22] = assay: Fungicidal activity against Puccinia triticina assessed as inhibition of disease development in compound treated leaf pieces at 60 ppm relative to untreated control (wheat-curative); format: functional; procedure, shortened: as §5
Pyrenophora teres [23] = assay: Fungicidal activity against Pyrenophora teres assessed as inhibition of disease development in compound treated leaf pieces at 20 ppm relative to untreated control (barley-preventative); format: functional; procedure, shortened: as §4
Puccinia triticina [24] = assay: Fungicidal activity against Puccinia triticina assessed as inhibition of disease development in compound treated leaf pieces at 200 ppm relative to untreated control (wheat-curative); format: functional; procedure, shortened: as §5
Puccinia triticina [25] = assay: Fungicidal activity against Puccinia triticina assessed as inhibition of disease development in compound treated leaf pieces at 200 ppm relative to untreated control (wheat-preventative); format: functional; procedure, shortened: as §4
Phytophthora infestans [26] = assay: Fungicidal activity against Phytophthora infestans assessed as inhibition of disease development in compound treated leaf pieces at 200 ppm relative to untreated control (tomato-preventative); format: functional; procedure, shortened: as §4
Plasmopara viticola [27] = assay: Fungicidal activity against Plasmopara viticola assessed as inhibition of disease development in compound treated leaf pieces at 20 ppm relative to untreated control (grapevine-preventative); format: functional; procedure, shortened: as §4
Phytophthora infestans [28] = assay: Fungicidal activity against Phytophthora infestans assessed as inhibition of disease development in compound treated leaf pieces at 60 ppm relative to untreated control (tomato-preventative); format: functional; procedure, shortened: as §4
Phytophthora infestans [29] = assay: Fungicidal activity against Phytophthora infestans assessed as inhibition of disease development in compound treated leaf pieces at 20 ppm relative to untreated control (tomato-preventative); format: functional; procedure, shortened: as §4

Question: For `CC(C)Nc1nc(Cl)nc(NCc2cnc(Br)s2)n1`, which mortality (Heliothis virescens) is on record?
Answer: inactive

Question: And the inhibition at 1500 g/ha (Echinochloa crus-galli [1])?
Answer: 11.3%

Question: What about the inhibition (Pythium dissimile) of the same compound?
Answer: inactive

Question: What about the mortality (Aphididae) of the same compound?
Answer: inactive

Question: And the inhibition (Phytophthora infestans [2])?
Answer: inactive

Question: What about the inhibition at 1500 g/ha (Echinochloa crus-galli [3]) of the same compound?
Answer: 10.4%

Question: And the inhibition (Fusarium graminearum)?
Answer: inactive

Question: What about the inhibition (Botrytis cinerea) of the same compound?
Answer: inactive

Question: What about the inhibition at 1500 g/ha (Brassica napus [4]) of the same compound?
Answer: 10%

Question: What about the inhibition at 1500 g/ha (Brassica napus [5]) of the same compound?
Answer: 5.2%

Question: What about the inhibition (Alternaria solani [6]) of the same compound?
Answer: inactive

Question: What about the inhibition (Zymoseptoria tritici) of the same compound?
Answer: inactive

Question: And the inhibition (Uromyces viciae-fabae)?
Answer: inactive

Question: For `CSc1nc(NCc2cc(-c3ccccc3)no2)nc(NC(C)C)n1`, which inhibition at 200 ppm (Pyrenophora teres [7]) is on record?
Answer: 0%

Question: What about the Activity (Triticum aestivum) of the same compound?
Answer: Toxic

Question: What about the mortality (Heliothis virescens) of the same compound?
Answer: inactive

Question: What about the inhibition at 20 ppm (Puccinia triticina [8]) of the same compound?
Answer: 70%

Question: And the inhibition at 1500 g/ha (Echinochloa crus-galli [1])?
Answer: 37.6%

Question: What about the inhibition at 200 ppm (Plasmopara viticola [9]) of the same compound?
Answer: 0%

Question: And the inhibition at 20 ppm (Parastagonospora nodorum [10])?
Answer: 0%

Question: What about the inhibition (Pythium dissimile) of the same compound?
Answer: inactive

Question: And the inhibition at 60 ppm (Parastagonospora nodorum [11])?
Answer: 70%

Question: And the mortality (Aphididae)?
Answer: inactive

Question: And the inhibition at 20 ppm [12]?
Answer: 0%

Question: What about the inhibition at 200 ppm [13] of the same compound?
Answer: 70%

Question: And the inhibition at 60 ppm (Puccinia triticina [14])?
Answer: 70%

Question: And the inhibition at 20 ppm (Alternaria solani [15])?
Answer: 0%

Question: What about the inhibition at 60 ppm (Alternaria solani [16]) of the same compound?
Answer: 0%

Question: And the inhibition (Phytophthora infestans [2])?
Answer: inactive

Question: And the inhibition at 60 ppm (Plasmopara viticola [17])?
Answer: 0%

Question: What about the inhibition at 1500 g/ha (Echinochloa crus-galli [3]) of the same compound?
Answer: 14.3%

Question: What about the inhibition (Fusarium graminearum) of the same compound?
Answer: inactive

Question: What about the inhibition at 20 ppm (Puccinia triticina [18]) of the same compound?
Answer: 0%

Question: What about the inhibition at 60 ppm [19] of the same compound?
Answer: 70%

Question: What about the inhibition at 200 ppm (Alternaria solani [20]) of the same compound?
Answer: 0%

Question: And the inhibition at 60 ppm (Pyrenophora teres [21])?
Answer: 0%

Question: What about the inhibition at 60 ppm (Puccinia triticina [22]) of the same compound?
Answer: 100%

Question: What about the inhibition at 20 ppm (Pyrenophora teres [23]) of the same compound?
Answer: 0%

Question: And the inhibition at 200 ppm (Puccinia triticina [24])?
Answer: 100%

Question: What about the inhibition at 1500 g/ha (Brassica napus [4]) of the same compound?
Answer: 100%

Question: And the inhibition at 200 ppm (Puccinia triticina [25])?
Answer: 100%

Question: What about the inhibition at 200 ppm (Phytophthora infestans [26]) of the same compound?
Answer: 0%

Question: What about the inhibition at 1500 g/ha (Brassica napus [5]) of the same compound?
Answer: 33.1%

Question: What about the inhibition (Alternaria solani [6]) of the same compound?
Answer: inactive

Question: And the inhibition at 20 ppm (Plasmopara viticola [27])?
Answer: 0%

Question: And the inhibition at 60 ppm (Phytophthora infestans [28])?
Answer: 0%

Question: What about the inhibition at 20 ppm (Phytophthora infestans [29]) of the same compound?
Answer: 0%

Question: What about the inhibition (Uromyces viciae-fabae) of the same compound?
Answer: Active
